This note sets out measurements from ChEMBL document CHEMBL4041542, “Synthesis and biological characterisation of ester and amide derivatives of fusidic acid as antiplasmodial agents” (Bioorg Med Chem Lett, 2017).

One data set has as its system CHO. Put plainly: Cytotoxicity against CHO cells. It counts as cell-based. The note with it: Cricetulus griseus.
The subject of data set [1] is Plasmodium falciparum. In words: Antiplasmodial activity against chloroquine-sensitive Plasmodium falciparum D10 infected in erythrocytes after 48 hrs by giemsa staining based assay. It counts as functional, cell-based. The note with it: D10, 48 h.
In data set [2] the test system is Plasmodium falciparum. In words: Antiplasmodial activity against chloroquine-resistant Plasmodium falciparum K1 by [3H]hypoxanthine incorporation assay. It counts as functional. The essentials: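 Multidrug-resistant K1 strain of P. falciparum tested in vitro with a modified [3H]hypoxanthine incorporation assay. IC50 determined. Chloroquine and artesunate served as reference drugs in every experiment.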

Data set [3] in a line: Selectivity index, ratio of IC50 for CHO cells to IC50 for chloroquine-sensitive Plasmodium falciparum NF54. The data set is classed as toxicity. The note with it: hamster, read-out: Ratio IC50. The essentials: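 IC50 against Chinese hamster ovary cells (cytotoxicity) was divided by IC50 against P. falciparum NF54. NF54 IC50 came from the lactate dehydrogenase assay, with chloroquine and artesunate as references.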

Data set [4] relates to Plasmodium falciparum. In words: Potency index, ratio of fusidic acid IC50 to compound IC50 for chloroquine-sensitive Plasmodium falciparum NF54. It counts as functional. In a few lines:
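Chloroquine-sensitive P. falciparum NF54 was tested with the lactate dehydrogenase assay, using chloroquine and artesunate as reference drugs. The index is fusidic acid's IC50 divided by the compound's IC50, both against NF54.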

Data set [5] concerns Plasmodium falciparum. In words: Antiplasmodial activity against chloroquine-sensitive Plasmodium falciparum NF54 by LDH assay. The data set is classed as functional. The essentials:
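In vitro test on the chloroquine-sensitive NF54 strain of P. falciparum, read out by the lactate dehydrogenase assay. Reported as IC50. Chloroquine and artesunate were included as reference drugs in all experiments.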

Data set [6] deals with Plasmodium falciparum. In words: Potency index, ratio of fusidic acid IC50 to compound IC50 for chloroquine-resistant Plasmodium falciparum K1. The data set is classed as functional.
Data set [7] can be described thus: Stability of the compound assessed as Plasmodium falciparum NF54 esterase-mediated fusidic acid release at 0.5 uM up to 48 hrs by LC-MS/MS analysis. The note with it: plasmodium falciparum nf54, isolated protein. It counts as ADME.

Consider `CC(=O)O[C@H]1C[C@@]2(C)[C@@H](C[C@@H](O)[C@H]3[C@@]4(C)CC[C@@H](O)[C@@H](C)[C@@H]4CC[C@@]32C)/C1=C(\CCC=C(C)C)C(=O)O` [FUSIDIC ACID], for which the values for the IC50 with CHO, with Plasmodium falciparum [1] and with Plasmodium falciparum [2] were above 194 µM, 50 µM and 19 µM, respectively. For the same molecule, the selectivity ratio in data set [3] was above 3.
`CC(=O)O[C@H]1C[C@@]2(C)[C@@H](C[C@@H](O)[C@H]3[C@@]4(C)CC[C@@H](O)[C@@H](C)[C@@H]4CC[C@@]32C)/C1=C(\CCC=C(C)C)C(=O)Nc1ccccc1`: the “Ratio IC50” value with Plasmodium falciparum [4] is listed as 4 - 49; in the data set on Plasmodium falciparum [6], 5 - 17. For the same molecule, the IC50 with Plasmodium falciparum [5] was 1.2 µM; in the data set with CHO, 89.2 µM; with Plasmodium falciparum [2] it was 1.4 µM. Moreover, the Stability entry in data set [7] is reported as “Stable”. The selectivity ratio in data set [3] came to 74.
`CCOC(=O)/C(CCC=C(C)C)=C1\[C@@H](OC(C)=O)C[C@@]2(C)[C@H]1C[C@@H](O)[C@H]1[C@@]3(C)CC[C@@H](O)[C@@H](C)[C@@H]3CC[C@@]12C`: the results for the “Ratio IC50” value with Plasmodium falciparum [4] and in the data set on Plasmodium falciparum [6] were 4 - 49 and 5 - 17, respectively. The IC50 is 3.4 µM in the data set on Plasmodium falciparum [5], 65.5 µM with CHO and 2.2 µM with Plasmodium falciparum [2]. Also, in data set [7], the Stability entry is on record as “Stable”. Further, the selectivity ratio in data set [3] came to 19.
Take `CC(=O)O[C@H]1C[C@@]2(C)[C@@H](C[C@@H](O)[C@H]3[C@@]4(C)CC[C@@H](O)[C@@H](C)[C@@H]4CC[C@@]32C)/C1=C(\CCC=C(C)C)C(=O)Oc1cc(Cl)cc(Cl)c1`: the entries for the “Ratio IC50” value in the data set on Plasmodium falciparum [4] and in the data set on Plasmodium falciparum [6] were 4 - 49 and 5 - 17, respectively. Moreover, the results for the IC50 with Plasmodium falciparum [5], in the data set on CHO and in the data set with Plasmodium falciparum [2] were 2 µM, 81.9 µM and 1.1 µM, respectively. In addition, the selectivity ratio in data set [3] worked out at 41.
Consider `CC(=O)O[C@H]1C[C@@]2(C)[C@@H](C[C@@H](O)[C@H]3[C@@]4(C)CC[C@@H](O)[C@@H](C)[C@@H]4CC[C@@]32C)/C1=C(\CCC=C(C)C)C(=O)Oc1ccccc1`, for which the results for the “Ratio IC50” value in the data set with Plasmodium falciparum [4] and in the data set on Plasmodium falciparum [6] were 20 - 28 and 12 - 14, respectively. The IC50 in the data set with Plasmodium falciparum [5] is 2.4 µM; in the data set on CHO it was 99.4 µM; with Plasmodium falciparum [2], 1.4 µM. In data set [7], the Stability entry is given as “Stable”. Also, in data set [3], the selectivity ratio worked out at 41.

One may read the IC50 as the concentration at which inhibition is half-maximal. Low values mean higher potency, high ones lower potency.
